B1: tRNA (parent)
chain: GUUCCGUUGGCGUAAUGGUAACGCGUCUCCCUCCUAAGGAGAAGACUGCGGGUUCGAGUCCCGUACGGAACG

The variants in this data set derive from B1. The data set can be described thus: yeast fitness, log relative to wild type (ln ratio); higher = fitter; tRNA-Arg(CCU), competitive growth, 37 C, 1 M NaCl. The essentials:
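BY4742 cells without the chromosomal tRNA-Arg(CCU) gene carried a combinatorial variant library on a HIS3 centromeric plasmid, from two independent transformations. After 4 generations in SC-HIS at 30 °C, pools spent ~6.5 generations (~26.5 h) in SC-HIS 1M NaCl at 37 °C, giving three outputs per input, and 125 bp paired-end Illumina reads counted the variants. Fitness is the natural log of each genotype's generations over the wild type's, with generations taken as OD-scaled log2 output/input frequency weighted by inverse variance across replicates.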
Take GGUCCGUUGGCGUAAUGGUAACGCGUUUCCCUCCUAAGGAGACGAUUGCGGGUUCGAGUCCCGUACGGGGUG [U2G C27U A43C C46U A69G A70G C71U]: the “yeast fitness (ln)” value is -0.132.

For the variant GGUCCGUUGGCGUAAUGGUAACGCGUCUCCCUCCUAAGGAGACGACUGCGGGUUCGAGUCCCGUAUGGAUCG [U2G A43C C66U A70U], the “yeast fitness (ln)” value is -0.268.

Regarding GGUCCGUUGGCGUAAUGGUAACGCGUCUCCCUCCUAAGGAGACGACUGCGGGUUCGAGUCCCGUAUGGAGCG [U2G A43C C66U A70G], the “yeast fitness (ln)” value is -0.156.

For GGUCCGUUGGCGUAAUGGUAACGCGUUUCCCUCCUAAGGAGACGAUUGCGGGUUCGAGUCCCGUACGGGAUG [U2G C27U A43C C46U A69G C71U], the “yeast fitness (ln)” value was -0.193.

With GGUCCGUUGGCGUAAUGGUAACGCGUCUCCCUCCUAAGGAGACGACUGCGGGUUCGAGUCCCGUAUGGGUUG [U2G A43C C66U A69G A70U C71U], the “yeast fitness (ln)” value was -0.468.

Regarding GGUCCGUUGGCGUAAUGGUAACGCGUUUCCCUCCUAAGGAGACGAUUGCGGGUUCGAGUCCCGUACGGAGCG [U2G C27U A43C C46U A70G], the “yeast fitness (ln)” value is -0.227.

GGUCCGUUGGCGUAAUGGUAACGCGUCUCCCUCCUAAGGAGAAGACUGCGGGUUCGAGUCCCGUACGGAGUG [U2G A70G C71U]: the “yeast fitness (ln)” value was -0.268.

Regarding GGUCCGUUGGCGUAAUGGUAACGCGUCUCCCUCCUAAGGAGACGACUGCGGGUUCGAGUCCCGUAUGGAUUG [U2G A43C C66U A70U C71U], the “yeast fitness (ln)” value was -0.351.

Take GGUCCGUUGGCGUAAUGGUAACGCGUCUCCCUCCUAAGGAGAAGACUGCGGGUUCGAGUCCCGUACGGGGUG [U2G A69G A70G C71U]: the “yeast fitness (ln)” value was -0.191.

Regarding GGUCCGUUGGCGUAAUGGUAACGCGUUUCCCUCCUAAGGAGAAGACUGCGGGUUCGAGUCCCGUACGGAACG [U2G C27U], the “yeast fitness (ln)” value is -0.0566.

For GGUCCGUUGGCGUAAUGGUAACGCGUCUCCCUCCUAAGGAGAAGACUGCGGGUUCGAGUCCCGUACGGGUUG [U2G A69G A70U C71U], the “yeast fitness (ln)” value was -0.25.

Turning to GGUCCGUUGGCGUAAUGGUAACGCGUCUCCCUCCUAAGGAGACGACUGCGGGUUCGAGUCCCGUACGGAAUG [U2G A43C C71U], the “yeast fitness (ln)” value was -0.102.

Turning to GGUCCGUUGGCGUAAUGGUAACGCGUCUCCCUCCUAAGGAGAAGACUGCGGGUUCGAGUCCCGUACGGAUUG [U2G A70U C71U], the “yeast fitness (ln)” value was -0.017.

For the variant GGUCCGUUGGCGUAAUGGUAACGCGUUUCCCUCCUAAGGAGACGACUGCGGGUUCGAGUCCCGUACGGAACG [U2G C27U A43C], the “yeast fitness (ln)” value is -0.0611.

With GGUCCGUUGGCGUAAUGGUAACGCGUCUCCCUCCUAAGGAGACGACUGCGGGUUCGAGUCCCGUAUGGAAUG [U2G A43C C66U C71U], the “yeast fitness (ln)” value is -0.343.

For GGUCCGUUGGCGUAAUGGUAACGCGUCUCCCUCCUAAGGAGACGACUGCGGGUUCGAGUCCCGUAUGGAGUG [U2G A43C C66U A70G C71U], the “yeast fitness (ln)” value was -0.22.

GGUCCGUUGGCGUAAUGGUAACGCGUUUCCCUCCUAAGGAGACGACUGCGGGUUCGAGUCCCGUACGGAUUG [U2G C27U A43C A70U C71U]: the “yeast fitness (ln)” value was -0.235.

GGUCCGUUGGCGUAAUGGUAACGCGUUUCCCUCCUAAGGAGACGACUGCGGGUUCGAGUCCCGUACGGGACG [U2G C27U A43C A69G]: the “yeast fitness (ln)” value was -0.0811.

Consider GGUCCGUUGGCGUAAUGGUAACGCGUCUCCCUCCUAAGGAGAAGACUGCGGGUUCGAGUCCCGUACGGGGCG [U2G A69G A70G], for which the “yeast fitness (ln)” value was -0.147.

For the variant GGUCCGUUGGCGUAAUGGUAACGCGUCUCCCUCCUAAGGAGAAGACUGCGGGUUCGAGUCCCGUACGGGUCG [U2G A69G A70U], the “yeast fitness (ln)” value is -0.00206.

Take GGUCCGUUGGCGUAAUGGUAACGCGUUUCCCUCCUAAGGAGACGACUGCGGGUUCGAGUCCCGUACGGAGUG [U2G C27U A43C A70G C71U]: the “yeast fitness (ln)” value is -0.151.

On to GGUCCGUUGGCGUAAUGGUAACGCGUCUCCCUCCUAAGGAGAAGACUGCGGGUUCGAGUCCCGUACGGGACG [U2G A69G], for which the “yeast fitness (ln)” value was -0.112.

As for GGUCCGUUGGCGUAAUGGUAACGCGUUUCCCUCCUAAGGAGACGACUGCGGGUUCGAGUCCCGUACGGAUCG [U2G C27U A43C A70U], the “yeast fitness (ln)” value is -0.0184.

Consider GGUCCGUUGGCGUAAUGGUAACGCGUUUCCCUCCUAAGGAGACGACUGCGGGUUCGAGUCCCGUACGGAGCG [U2G C27U A43C A70G], for which the “yeast fitness (ln)” value was -0.178.

With GGUCCGUUGGCGUAAUGGUAACGCGUUUCCCUCCUAAGGAGACGAUUGCGGGUUCGAGUCCCGUACGGGUCG [U2G C27U A43C C46U A69G A70U], the “yeast fitness (ln)” value is -0.0275.

As for GGUCCGUUGGCGUAAUGGUAACGCGUUUCCCUCCUAAGGAGACGAUUGCGGGUUCGAGUCCCGUACGGGGCG [U2G C27U A43C C46U A69G A70G], the “yeast fitness (ln)” value is -0.114.

For GGUCCGUUGGCGUAAUGGUAACGCGUCUCCCUCCUAAGGAGAAGACUGCGGGUUCGAGUCCCGUACGGGAUG [U2G A69G C71U], the “yeast fitness (ln)” value was -0.101.

In the case of GGUCCGUUGGCGUAAUGGUAACGCGUUUCCCUCCUAAGGAGACGACUGCGGGUUCGAGUCCCGUACGGGGCG [U2G C27U A43C A69G A70G], the “yeast fitness (ln)” value was -0.238.

As to GGUCCGUUGGCGUAAUGGUAACGCGUUUCCCUCCUAAGGAGACGACUGCGGGUUCGAGUCCCGUACGGGUCG [U2G C27U A43C A69G A70U], the “yeast fitness (ln)” value was -0.267.

Regarding GGUCCGUUGGCGUAAUGGUAACGCGUCUCCCUCCUAAGGAGAAGACUGCGGGUUCGAGUCCCGUACGGAUCG [U2G A70U], the “yeast fitness (ln)” value was -0.00577.

Take GGUCCGUUGGCGUAAUGGUAACGCGUCUCCCUCCUAAGGAGAAGACUGCGGGUUCGAGUCCCGUACGGAGCG [U2G A70G]: the “yeast fitness (ln)” value was -0.0201.

As to GGUCCGUUGGCGUAAUGGUAACGCGUUUCCCUCCUAAGGAGACGAUUGCGGGUUCGAGUCCCGUACGGGUUG [U2G C27U A43C C46U A69G A70U C71U], the “yeast fitness (ln)” value was -0.295.

Regarding GGUCCGUUGGCGUAAUGGUAACGCGUCUCCCUCCUAAGGAGACGACUGCGGGUUCGAGUCCCGUAUGGGAUG [U2G A43C C66U A69G C71U], the “yeast fitness (ln)” value is -0.455.

Regarding GGUCCGUUGGCGUAAUGGUAACGCGUUUCCCUCCUAAGGAGACGAUUGCGGGUUCGAGUCCCGUACGGAACG [U2G C27U A43C C46U], the “yeast fitness (ln)” value was -0.0622.

Take GGUCCGUUGGCGUAAUGGUAACGCGUUUCCCUCCUAAGGAGACGACUGCGGGUUCGAGUCCCGUACGGGGUG [U2G C27U A43C A69G A70G C71U]: the “yeast fitness (ln)” value is -0.204.

Consider GGUCCGUUGGCGUAAUGGUAACGCGUUUCCCUCCUAAGGAGACGAUUGCGGGUUCGAGUCCCGUACGGGACG [U2G C27U A43C C46U A69G], for which the “yeast fitness (ln)” value is -0.0569.

GGUCCGUUGGCGUAAUGGUAACGCGUUUCCCUCCUAAGGAGACGACUGCGGGUUCGAGUCCCGUACGGGAUG [U2G C27U A43C A69G C71U]: the “yeast fitness (ln)” value is -0.318.

Turning to GGUCCGUUGGCGUAAUGGUAACGCGUUUCCCUCCUAAGGAGACGACUGCGGGUUCGAGUCCCGUACGGGUUG [U2G C27U A43C A69G A70U C71U], the “yeast fitness (ln)” value was -0.364.

The values above are taken from the RNAGym collection of RNA variant scans (doi:10.1038/s41586-018-0170-7).
